Assay results from ChEMBL document CHEMBL1133105, “Antimalarial, antitrypanosomal, and antileishmanial activities and cytotoxicity of bis(9-amino-6-chloro-2-methoxyacridines): influence of the linker” (J Med Chem, 2000).

What was measured:
Leishmania infantum [1] = experiment: In Vitro evaluation for the percentage of activity towards Leishmania infantum at 3.13 uM Concentration; Toxic upon mouse primary peritoneal macrophages; assay type: functional, organism-based
In short: (§1)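 Starch-stimulated mouse peritoneal macrophages, 30 000/well, infected after 24 h with spleen-derived L. infantum amastigotes (10:1) together with 2-fold drug dilutions (12.5–1.56 µM). Incubated 7 days at 37 °C, 5% CO2. Wright-stained slides scored microscopically as % reduction of total parasite load or of infected macrophages. Uninfected treated cultures judged microscopically for macrophage toxicity.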

Leishmania infantum [2] = experiment: Percentage of activity against Leishmania infantum at 6.25 uM; Toxic upon mouse primary peritoneal macrophages; assay type: functional, organism-based; in short: as §1
Leishmania infantum [3] = experiment: In Vitro evaluation for the percentage of activity towards Leishmania infantum at 1.56 uM Concentration; Toxic upon mouse primary peritoneal macrophages; assay type: functional, organism-based; in short: as §1
Leishmania infantum [4] = experiment: Percentage of activity against Leishmania infantum at 12.5 uM Concentration; Toxic upon mouse primary peritoneal macrophages; assay type: functional, organism-based; in short: as §1
MRC5 [5] = experiment: Cytotoxicity on MRC-5 cells at 12.5 uM; assay type: functional; conditions: Homo sapiens
In short: (§2)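 MRC-5 human diploid embryonic lung cells seeded at 5 000/well, washed after 24 h, then given 2-fold drug dilutions (25, 12.5, 6.25, 3.13 µM) in RPMI + 5% FCS, final DMSO below 0.5%. Incubated 7 days at 37 °C, 5% CO2. MTT colorimetric read-out, scored as % reduction of absorbance at 540 nm versus untreated controls.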

MRC5 [6] = experiment: Cytotoxicity on MRC-5 cells at 25 uM; assay type: functional; conditions: Homo sapiens; in short: as §2
MRC5 [7] = experiment: Cytotoxicity on MRC-5 cells at 3.13 uM; assay type: functional; conditions: Homo sapiens; in short: as §2
MRC5 [8] = experiment: Cytotoxicity on MRC-5 cells at 6.25 uM; assay type: functional; conditions: Homo sapiens; in short: as §2
Plasmodium falciparum = experiment: In vitro sensitivity for Plasmodium falciparum FcB1R; assay type: functional, organism-based
In short: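 Asynchronous P. falciparum cultures in human erythrocytes (0.5% parasitemia, 1% haematocrit) exposed to serially diluted drug for 24 h at 37 °C. [3H]hypoxanthine (0.5 µCi/well) then added for a further 24 h. Uptake compared with drug-free controls on the same plate. IC50 taken from the concentration–response curve, averaged over independent experiments. DMSO ≤0.1%.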

Trypanosoma cruzi [9] = experiment: Percentage of activity against Trypanosoma cruzi at 1.56 uM; assay type: functional
In short: (§3)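 Mouse peritoneal macrophages, 30 000/well, infected after 24 h with about 100 000 T. cruzi trypomastigotes per well plus 2-fold drug dilutions (12.5–1.56 µM). Incubated 4 days at 37 °C, 5% CO2. Methanol-fixed, Giemsa-stained and scored microscopically as % reduction of total parasite load (free trypomastigotes plus intracellular amastigotes) versus untreated controls.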

Trypanosoma cruzi [10] = experiment: Percentage of activity against Trypanosoma cruzi at 12.5 uM; Toxic upon mouse primary peritoneal macrophages; assay type: functional, organism-based; in short: as §3
Trypanosoma cruzi [11] = experiment: In Vitro evaluation for the percentage of activity towards Trypanosoma cruzi at 3.13 uM Concentration; Toxic upon mouse primary peritoneal macrophages; assay type: functional, organism-based; in short: as §3
Trypanosoma cruzi [12] = experiment: In Vitro evaluation for the percentage of activity towards Trypanosoma cruzi at 6.25 uM Concentration; Toxic upon mouse primary peritoneal macrophages; assay type: functional, organism-based; in short: as §3
Trypanosoma brucei [13] = experiment: Percentage of activity against Trypanosoma brucei at 6.25 uM; assay type: functional
In short: (§4)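 Bloodstream-form T. brucei in HMI-9 medium, 10 000 parasites/well, exposed to 12.5, 6.25, 3.13 and 1.56 µM drug for 4 days. Read-out is % inhibition of parasite multiplication. Macrophage toxicity judged on mouse primary peritoneal macrophages.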

Trypanosoma brucei [14] = experiment: Percentage of activity against Trypanosoma brucei at 1.56 uM; assay type: functional; in short: as §4
Trypanosoma brucei [15] = experiment: Percentage of activity against Trypanosoma brucei at 3.13 uM; assay type: functional; in short: as §4
Leishmania infantum [16] = experiment: Percentage of activity against Leishmania infantum 6.25 uM; assay type: functional; in short: as §1
Leishmania infantum [17] = experiment: Percentage of activity against Leishmania infantum at 1.56 uM; assay type: functional; in short: as §1
Leishmania infantum [18] = experiment: In Vitro evaluation for the percentage of activity towards Leishmania infantum at 12.5 uM Concentration; assay type: functional; in short: as §1
Leishmania infantum [19] = experiment: Percentage of activity against Leishmania infantum at 3.13 uM; assay type: functional; in short: as §1
Trypanosoma cruzi [20] = experiment: Percentage of activity against Trypanosoma cruzi at 12.5 uM; assay type: functional; in short: as §3
Trypanosoma cruzi [21] = experiment: Percentage of activity against Trypanosoma cruzi at 3.13 uM; assay type: functional; in short: as §3
Trypanosoma cruzi [22] = experiment: Percentage of activity against Trypanosoma cruzi at 6.25 uM Concentration; assay type: functional; in short: as §3
Trypanosoma brucei [23] = experiment: Percentage of activity against Trypanosoma brucei at 12.5 uM; assay type: functional; in short: as §4

| Structure (SMILES) | Cytotoxicity (Leishmania infantum [1]) | Cytotoxicity (Leishmania infantum [2]) | Cytotoxicity (Leishmania infantum [3]) | Cytotoxicity (Leishmania infantum [4]) | cytotoxicity at 12.5 µM (MRC5 [5]) [%] | cytotoxicity at 25 µM (MRC5 [6]) [%] | cytotoxicity at 3.13 µM (MRC5 [7]) [%] | cytotoxicity at 6.25 µM (MRC5 [8]) [%] | IC50 (Plasmodium falciparum) [nM] | Parasite load reduction (Trypanosoma cruzi [9]) [%] | Cytotoxicity (Trypanosoma cruzi [10]) | Cytotoxicity (Trypanosoma cruzi [11]) | Cytotoxicity (Trypanosoma cruzi [12]) | Inhibition of parasite multiplication (Trypanosoma brucei [13]) [%] | Percent inhibition of parasite multiplication (Trypanosoma brucei [14]) [%] | Parasite growth inhibition (Trypanosoma brucei [15]) [%] | Antileishmanial activity (% reduction of parasite load) (Leishmania infantum [16]) [%] | Antileishmanial activity (% reduction of parasite load) (Leishmania infantum [17]) [%] | Reduction of T. cruzi parasite load (Trypanosoma cruzi [21]) [%] | Inhibition of parasite multiplication (Trypanosoma brucei [23]) [%] | further results |
| --- | --- | --- | --- | --- | --- | --- | --- | --- | --- | --- | --- | --- | --- | --- | --- | --- | --- | --- | --- | --- | --- |
| COc1ccc2nc3cc(Cl)ccc3c(NCCCN(CCCNc3c4ccc(Cl)cc4nc4ccc(OC)cc34)C(=O)CCN3CCCCC3)c2c1 | Toxic | Toxic | Toxic | Toxic | 71 | 78 | 42 | 57 | 67 | 40 | Toxic | Toxic | Toxic | 100 | 100 | 100 |  |  |  |  |  |
| COc1ccc2nc3cc(Cl)ccc3c(NCCCN(CCCNc3c4ccc(Cl)cc4nc4ccc(OC)cc34)C(=O)CCN3CCN(C)CC3)c2c1 | Toxic | Toxic | Toxic | Toxic | 74 | 80 | 40 | 57 | 62 | 0 | Toxic | Toxic | Toxic | 100 | 100 | 100 |  |  |  |  |  |
| COc1ccc2nc3cc(Cl)ccc3c(NCCCN(CCCNc3c4ccc(Cl)cc4nc4ccc(OC)cc34)C(=O)C(CO)NC(=O)OC(C)(C)C)c2c1 (stereo not drawn) |  |  |  |  | 0 | 0 | 0 | 0 | 247 | 0 |  |  |  | 100 | 100 | 100 | 0 | 0 | 0 | 100 | Percent inhibition of Leishmania infantum (Leishmania infantum [18]): 40%; Percent antileishmanial activity (reduction of parasite load) (Leishmania infantum [19]): 0%; T. cruzi parasite load reduction (Trypanosoma cruzi [20]): 80%; Reduction of T. cruzi parasite load (Trypanosoma cruzi [22]): 20% |
| COc1ccc2nc3cc(Cl)ccc3c(NCCCN(CCCNc3c4ccc(Cl)cc4nc4ccc(OC)cc34)C(=O)C(CCCCN)NC(=O)OC(C)(C)C)c2c1 (stereo not drawn) |  |  |  |  | 100 | 100 | 0 | 40 | > 500 | 0 |  |  |  | 100 | 100 | 100 | 0 | 0 | 40 | 100 | Percent inhibition of Leishmania infantum (Leishmania infantum [18]): 40%; Percent antileishmanial activity (reduction of parasite load) (Leishmania infantum [19]): 0%; T. cruzi parasite load reduction (Trypanosoma cruzi [20]): 99%; Reduction of T. cruzi parasite load (Trypanosoma cruzi [22]): 90% |
| COc1ccc2nc3cc(Cl)ccc3c(NCCCN(CCCNc3c4ccc(Cl)cc4nc4ccc(OC)cc34)C(=O)CCN3CCOCC3)c2c1 | Toxic | Toxic | Toxic | Toxic | 100 | 100 | 80 | 100 | 26 | 40 | Toxic |  | Toxic | 100 | 100 | 100 |  |  | 60 | 100 |  |
